# How the values were obtained:
# HL-60 [1] = test: Cytotoxicity against human HL60 cells after 48 hrs by MTT assay; format: functional, cell-based; conditions: HL-60, 48 h
# Procedure, shortened: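 Log-phase HL-60 cells were seeded at 1.25 × 10⁵ cells/mL and treated in four replicates across various concentrations for 48 h. MTT (5 mg/mL solution) was then added and incubated a further 4 h. The wells were then solubilised with 10% SDS–5% isobutanol–0.012 mol/L HCl before the colorimetric read-out.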
# SMMC-7721 = test: Cytotoxicity against human SMMC7721 cells after 48 hrs by MTT assay; format: functional, cell-based; conditions: SMMC-7721, 48 h
# A549 = test: Cytotoxicity against human A549 cells after 48 hrs by MTT assay; format: functional, cell-based; conditions: A549, 48 h
# SK-BR-3 = test: Cytotoxicity against human SKBR3 cells after 48 hrs by MTT assay; format: functional, cell-based; conditions: SK-BR-3, 48 h
# PANC-1 = test: Cytotoxicity against human PANC1 cells after 48 hrs by MTT assay; format: functional, cell-based; conditions: PANC-1, 48 h
# [2] = Chemical stability of the compound in 0.1 M phosphate buffer at pH 7.0 at 0.1 mg/mL after 12 hrs by HPLC analysis; format: physicochemical; conditions: pH 7, 12 h
# HL-60 [3] = test: Ratio IC50 for cheliensisin A to compound for human HL60 cells after 48 hrs by MTT assay; format: functional
SMILES,IC50 (HL-60 [1]),IC50 (SMMC-7721),IC50 (A549),IC50 (SK-BR-3),IC50 (PANC-1),Stability [2],Ratio IC50 (HL-60 [3])
CC(=O)O[C@H]1C=CC(=O)O[C@@H]1[C@H]1N=C(c2ccccc2)O[C@@H]1c1ccccc1,> 40 µM,> 40 µM,> 40 µM,> 40 µM,> 40 µM,–,–
CC(=O)O[C@H]1C=CC(=O)O[C@@H]1[C@@H]1N=C(c2ccccc2)O[C@@H]1c1ccccc1,4.3 µM,17.7 µM,18.3 µM,3.65 µM,12.8 µM,–,–
CC(=O)O[C@H]1C=CC(=O)O[C@@H]1[C@H]1N=C(Cc2ccccc2)O[C@@H]1c1ccccc1,17.8 µM,> 40 µM,> 40 µM,35.2 µM,> 40 µM,–,–
C/C=C/C1=N[C@@H]([C@H]2OC(=O)C=C[C@@H]2OC(C)=O)[C@@H](c2ccccc2)O1,1.26 µM,14.5 µM,30.7 µM,2.22 µM,3.87 µM,–,–
C/C=C\C1=N[C@H]([C@H]2OC(=O)C=C[C@@H]2OC(C)=O)[C@@H](c2ccccc2)O1,4.59 µM,27 µM,> 40 µM,> 40 µM,23 µM,–,–
C/C=C/C1=N[C@H]([C@H]2OC(=O)C=C[C@@H]2OC(C)=O)[C@@H](c2ccccc2)O1,6.93 µM,> 40 µM,> 40 µM,18 µM,24.4 µM,–,–
CC(=O)O[C@H]1C=CC(=O)O[C@@H]1[C@@H]1N=C(/C=C/c2ccccc2)O[C@@H]1c1ccccc1,0.48 µM,21 µM,18.9 µM,4.03 µM,4.1 µM,Stable,4
CC(=O)O[C@H]1C=CC(=O)O[C@@H]1[C@H]1N=C(/C=C/c2ccccc2)O[C@@H]1c1ccccc1,4.05 µM,24 µM,21.9 µM,23.1 µM,21.1 µM,–,–
CC(=O)O[C@H]1C=CC(=O)O[C@@H]1[C@H]1N=C(C)O[C@@H]1c1ccccc1,2.52 µM,16.3 µM,> 40 µM,7.26 µM,16.6 µM,–,–
CC(=O)O[C@H]1C=CC(=O)O[C@@H]1[C@H]1N=C(C(=O)c2ccccc2)O[C@@H]1c1ccccc1,> 40 µM,> 40 µM,> 40 µM,> 40 µM,> 40 µM,–,–
CC(=O)O[C@H]1C=CC(=O)O[C@@H]1c1nc(/C=C/c2ccccc2)oc1-c1ccccc1,5.89 µM,24.6 µM,24.8 µM,7.36 µM,7.22 µM,Stable,–
C/C=C\c1nc([C@H]2OC(=O)C=C[C@@H]2OC(C)=O)c(-c2ccccc2)o1,> 40 µM,> 40 µM,> 40 µM,> 40 µM,> 40 µM,–,–
CC(=O)O[C@H]1C=CC(=O)O[C@@H]1c1nc(-c2ccccc2)oc1-c1ccccc1,2.59 µM,15.7 µM,14.7 µM,12 µM,13.9 µM,–,–
CC(=O)O[C@H]1C=CC(=O)O[C@@H]1[C@H](NC(=O)c1ccccc1)[C@H](O)c1ccccc1,> 40 µM,> 40 µM,> 40 µM,> 40 µM,> 40 µM,–,–
CC(=O)O[C@H]1C=CC(=O)O[C@@H]1[C@@H](NC(=O)Cc1ccccc1)[C@H](O)c1ccccc1,5.19 µM,> 40 µM,> 40 µM,38.8 µM,> 40 µM,–,–
CC(=O)O[C@H]1C=CC(=O)O[C@@H]1[C@@H](NC(=O)/C=C/c1ccccc1)[C@H](O)c1ccccc1,> 40 µM,> 40 µM,> 40 µM,> 40 µM,> 40 µM,–,–
CC(=O)O[C@H]1C=CC(=O)O[C@@H]1/C=C/c1ccccc1,2.68 µM,29 µM,38.8 µM,4.63 µM,7.95 µM,Stable,–
CC(=O)O[C@H]1C=CC(=O)O[C@@H]1[C@@H](O)[C@@H](Nc1ccccc1)c1ccccc1,> 40 µM,> 40 µM,> 40 µM,> 40 µM,> 40 µM,–,–
CC(=O)O[C@H]1C=CC(=O)O[C@@H]1[C@@H](O)[C@H](O)c1ccccc1,> 40 µM,> 40 µM,> 40 µM,> 40 µM,> 40 µM,–,–
CC(=O)O[C@H]1C=CC(=O)O[C@H]1[C@H]1OC(C)(C)O[C@@H]1c1ccccc1,> 40 µM,> 40 µM,> 40 µM,> 40 µM,> 40 µM,–,–
CC(=O)O[C@H]1C=CC(=O)O[C@H]1[C@H]1OC(=O)O[C@@H]1c1ccccc1,> 40 µM,> 40 µM,> 40 µM,> 40 µM,> 40 µM,–,–
CC(=O)O[C@H]1C=CC(=O)O[C@H]1[C@H]1O[C@@H]1c1ccccc1 [CHELIENSISIN A],1.97 µM,4.7 µM,5.99 µM,20.3 µM,25.7 µM,Stable,–
